One assay concerns SNU878. Nature of the assay: Cytotoxicity against human SNU878 cells assessed as cell viability at 10 uM after 24 hrs by MTT assay. The class given is functional, cell-based. The method, boiled down: (§1)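 Lines from Korea Cell Line Bank, kept in RPMI1640 with serum and penicillin/streptomycin at 37 °C, 5% CO2. Seeded at 1 × 10⁴ cells/well and grown 24 h, then exposed to the inhibitor for 24 h. MTT added at 4 mg/mL final for 2 h, formazan taken up in DMSO, absorbance read at 570 nm. Run in quadruplicate.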

In assay [1] the target is Casein kinase II (Homo sapiens) (UniProt P67870+P68400+P19784). As to the kind of experiment: (§2) Inhibition of human CK2 assessed as residual activity by KinaseProfiler assay. The class given is protein-complex assay.
Assay [2] concerns AGS. As to the kind of experiment: Induction of apoptosis in TRAIL-resistant human AGS cells assessed as cell death at 10 uM after 24 hrs and subsequently treated with TRAIL 200 ng/ml for 2 hr by Annexin-V-FLUOS staining. The class given is functional, cell-based. The method in brief:
(§3)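 Cells were left untreated or pretreated with the inhibitor at 10 µM for 24 h, then exposed to TRAIL (200 ng/mL) for 2 h. They were then washed with PBS and stained with Annexin-V-FLUOS/propidium iodide for 15 min. Apoptotic cells were counted by fluorescence microscopy. Viability was assessed in parallel by MTT. Data are given as mean ± SD.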

Assay [3] deals with SK-HEP1. Nature of the assay: Cytotoxicity against human SKHEP1 cells assessed as cell viability at 10 uM after 24 hrs by MTT assay. The class given is functional, cell-based. On the technique in general: Tetrazolium dyes change colour on reduction, which living cells bring about.
A further assay deals with MKN-45. Nature of the assay: Cytotoxicity against human MKN45 cells assessed as cell viability at 10 uM after 24 hrs by MTT assay. The class given is functional, cell-based. The method, boiled down: as §1
Assay [4] has as its system TE-2. As to the kind of experiment: Cytotoxicity against human TE2 cells expressing CK2 assessed as cell viability at 10 uM after 24 hrs by MTT assay. The class given is functional, cell-based. The method in brief: (§4)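 Esophageal TE2 cells stably carrying GFP or CK2α were plated at 1 × 10⁴ cells/well and grown 24 h. They were then exposed for 24 h, given MTT at 4 mg/mL final for 2 h, formazan dissolved in DMSO, absorbance at 570 nm.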

The test system of the next assay is SNU484. Nature of the assay: Cytotoxicity against human SNU484 cells assessed as cell viability at 10 uM after 24 hrs by MTT assay. The class given is functional, cell-based. The method, boiled down: as §1
For assay [5], the system named is MKN-1. Nature of the assay: Induction of apoptosis in TRAIL-resistant human MKN1 cells assessed as cell death at 10 uM after 24 hrs and subsequently treated with TRAIL 200 ng/ml for 2 hr by Annexin-V-FLUOS staining. The class given is functional, cell-based. The method in brief: as §3
The test system of assay [6] is MKN-1. Nature of the assay: Cytotoxicity against human MKN1 cells assessed as cell viability at 10 uM after 24 hrs by MTT assay. The class given is functional, cell-based. The method in brief: as §1
The subject of another assay is SNU761. Nature of the assay: Cytotoxicity against human SNU761 cells assessed as cell viability at 10 uM after 24 hrs by MTT assay. The class given is functional, cell-based. The method, boiled down: as §1
For assay [7], the system named is MKN-28. Nature of the assay: Induction of apoptosis in TRAIL-resistant human MKN28 cells assessed as cell death at 10 uM after 24 hrs and subsequently treated with TRAIL 200 ng/ml for 2 hr by Annexin-V-FLUOS staining. The class given is functional, cell-based. The method, boiled down:
as §3

For the next assay, the system named is Hep 3B2. Nature of the assay: Cytotoxicity against human Hep3B cells assessed as cell viability at 10 uM after 24 hrs by MTT assay. The class given is functional, cell-based. The method, boiled down: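 Hep3B kept in Dulbecco's Modified Eagle's Medium with serum and antibiotics at 37 °C, 5% CO2. Seeded at 1 × 10⁴ cells/well and grown 24 h, then exposed for 24 h. MTT at 4 mg/mL final for 2 h, DMSO solubilisation, A570. Quadruplicate.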

Assay [8] concerns the target Casein kinase II subunit alpha (Homo sapiens) (UniProt P68400). As to the kind of experiment: Inhibition of recombinant human CK2alpha assessed as inhibition of phosphorylation of GST-CS at 10 uM by Coomassie brilliant blue staining based autoradiography.
A further assay deals with MKN-74. As to the kind of experiment: Cytotoxicity against human MKN74 cells assessed as cell viability at 10 uM after 24 hrs by MTT assay. The class given is functional, cell-based. The method, boiled down: as §1
For assay [9], the target named is T1, Casein kinase II (Homo sapiens, UniProt P19784+P67870+P68400). Nature of the assay: Competitive inhibition of human CK2 assessed as competitive with respect to ATP. The class given is protein-complex assay.
For assay [10], the system named is SK-HEP1. Nature of the assay: Induction of apoptosis in TRAIL-resistant human SKHEP1 cells assessed as cell death at 10 uM after 24 hrs and subsequently treated with TRAIL 200 ng/ml for 2 hr by Annexin-V-FLUOS staining. The class given is functional, cell-based. The method, boiled down:
as §3

The next assay has as its system NCI-N87. As to the kind of experiment: Cytotoxicity against human NCI-N87 cells assessed as cell viability at 10 uM after 24 hrs by MTT assay. The class given is functional, cell-based. The method, boiled down: as §1
Assay [11] deals with AGS. Nature of the assay: Cytotoxicity against human AGS cells assessed as cell viability at 10 uM after 24 hrs by MTT assay. The class given is functional, cell-based. The method, boiled down: (§5)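 AGS and HepG2 kept in Modified Eagle's Medium with serum and antibiotics at 37 °C, 5% CO2. Seeded at 1 × 10⁴ cells/well and grown 24 h, then exposed for 24 h. MTT at 4 mg/mL final for 2 h, formazan dissolved in DMSO, A570. Quadruplicate.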

For assay [12], the system named is HepG2. Nature of the assay: Induction of apoptosis in TRAIL-resistant human HepG2 cells assessed as cell death at 10 uM after 24 hrs and subsequently treated with TRAIL 200 ng/ml for 2 hr by Annexin-V-FLUOS staining. The class given is functional, cell-based. The method in brief: as §3
Assay [13] deals with MKN-28. Nature of the assay: Cytotoxicity against human MKN28 cells assessed as cell viability at 10 uM after 24 hrs by MTT assay. The class given is functional, cell-based. The method in brief: as §1
The test system of assay [14] is SNU739. Nature of the assay: Cytotoxicity against human SNU739 cells assessed as cell viability at 10 uM after 24 hrs by MTT assay.
In assay [15] the test system is TE-2. As to the kind of experiment: Cytotoxicity against GFP-tagged human TE2 cells assessed as cell viability at 10 uM after 24 hrs by MTT assay. The class given is functional, cell-based. The method in brief: as §4
In assay [16] the target is 5'-AMP-activated protein kinase catalytic subunit alpha-1 (Homo sapiens) (UniProt Q13131). As to the kind of experiment: Inhibition of human AMPKalpha1 assessed as residual activity at 10 uM by KinaseProfiler assay. The method in brief: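 Radioactive phosphorylation assays were run by an outsourced profiling service. Each of 31 human kinases was tested with inhibitor at 10 µM. Residual activity is expressed as a percentage of the mean activity in positive-control wells, which contained all reaction components except inhibitor plus DMSO as solvent control.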

Another assay deals with SNU668. As to the kind of experiment: Cytotoxicity against human SNU668 cells assessed as cell viability at 10 uM after 24 hrs by MTT assay. The class given is functional, cell-based. The method in brief:
as §1

The target of assay [17] is Casein kinase II subunit alpha (Homo sapiens) (UniProt P68400). As to the kind of experiment: Inhibition of recombinant human CK2alpha assessed as inhibition of phosphorylation of GST-CS by Coomassie brilliant blue staining based autoradiography.
The test system of assay [18] is HepG2. Nature of the assay: Cytotoxicity against human HepG2 cells assessed as cell viability at 10 uM after 24 hrs by MTT assay. The class given is functional, cell-based. The method, boiled down: as §5
Assay [19] deals with SNU739. As to the kind of experiment: Induction of apoptosis in TRAIL-resistant human SNU739 cells assessed as cell death at 10 uM after 24 hrs and subsequently treated with TRAIL 200 ng/ml for 2 hr by Annexin-V-FLUOS staining. The class given is functional, cell-based. The method, boiled down:
as §3

The target of assay [20] is T1, Casein kinase II. The assay is described as §2. The class given is protein-complex assay.

The source made the active and inactive calls. The rule behind the calls is not given here.

As a reminder, the Ki is the dissociation constant of the complex between target and ligand, obtained from inhibition or displacement. As usually defined, the IC50 is the point on the concentration scale where inhibition reaches its midpoint.

With `CCOC(=O)C1=C(C)N=c2s/c(=C\c3ccc(O)c(O)c3)c(=O)n2C1c1ccc(Cl)cc1` (configuration not stated), the result (in the assay with SNU878; in assay [1]; in the assay on AGS [2]; with SK-HEP1 [3]; in the assay with MKN-45; in the assay with TE-2 [4]) was Active. For the same compound, the result in the assay with SNU484, in the assay on MKN-1 [5], with MKN-1 [6], with SNU761, in the assay on MKN-28 [7] and in the assay on Hep 3B2 was Active. In addition, the result in the assay with MKN-74, with SK-HEP1 [10], in the assay on NCI-N87, in the assay on AGS [11], in the assay on HepG2 [12] and in the assay on MKN-28 [13] was Active. The result with SNU739 [14], in the assay on TE-2 [15], in the assay with SNU668, in the assay on HepG2 [18] and with SNU739 [19] was Active. The inhibition entry in [8] and in assay [17] was “Active” each time. For the same compound, the Ki on Casein kinase II [9] amounted to 0.78 µM. Further, the Activity in [16] amounted to 82%.
Regarding `CCOC(=O)C1=C(C)N=c2s/c(=C\c3cc(O)c(O)c(O)c3)c(=O)n2C1c1ccc(Cl)cc1` (configuration not stated), the 50% inhibitory concentration (IC50) at Casein kinase II [20] turned out to be 8.79 µM. For the same compound, the inhibition result in assay [8] is “Active”. The Activity in assay [16] was found to be 64%.
`Brc1c(Br)c(Br)c2[nH]nnc2c1Br`: the outcome with SNU878, in the assay on SK-HEP1 [3], in the assay on MKN-45, in the assay with TE-2 [4], in the assay with SNU484 and with MKN-1 [6] was Active. Also, the outcome in the assay with SNU761, in the assay with Hep 3B2, in the assay on MKN-74, with NCI-N87, in the assay with AGS [11] and in the assay with MKN-28 [13] was Active. In addition, the result in the assay on SNU739 [14], in the assay on TE-2 [15], in the assay with SNU668 and in the assay with HepG2 [18] was Active. Further, in assay [16], the Activity was 75%.

The values above are taken from ChEMBL document CHEMBL3351625, “Ethyl 2-(benzylidene)-7-methyl-3-oxo-2,3-dihydro-5H-thiazolo[3,2-a]pyrimidine-6-carboxylate analogues as a new scaffold for protein kinase casein kinase 2 inhibitor” (Bioorg Med Chem, 2014).
